Assay [1] concerns the target Muscarinic acetylcholine receptor. The experiment in a line: Compound was evaluated for the inhibition of [3H]QNB binding to Muscarinic acetylcholine receptor from male Olac rat brain.
The subject of assay [2] is Rattus norvegicus. Kind of assay: The compound was evaluated for the anticonflict behavior in male wistar rats as rate of responses (reward) following dose of 5.0 mg/kg po. It counts as functional. Set-up: unit: responses/min. Put shortly: (§1)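 Male Wistar rats on 23-h food deprivation, water ad libitum, trained to lever-press for food on continuous reinforcement until stable. Compound or vehicle given orally in randomized sequence 60 min before testing. Responses/min were recorded in reward, timeout and conflict components. Differences from control were tested by Wilcoxon test.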

The test system of assay [3] is Rattus norvegicus. The experiment in a line: The compound was evaluated for the anticonflict behavior in male wistar rats as rate of responses (conflict) following dose of 5.0 mg/kg po. On the set-up: unit: responses/min. In kind it is functional. Put shortly:
as §1

Assay [4] has as its system Rattus norvegicus. Kind of assay: The compound was evaluated for the anticonflict behavior in male wistar rats as rate of responses (conflic) following dose of 20 mg/kg po. It counts as functional. On the set-up: unit: responses/min. Summed up: as §1
Assay [5] addresses D(2) dopamine receptor (Bos taurus) (UniProt P20288). Kind of assay: Inhibition of [3H]spiperone binding to Dopamine receptor D2 from calf caudate.
In assay [6] the test system is Rattus norvegicus. Kind of assay: The compound was evaluated for the anticonflict behavior in male wistar rats as rate of responses (timeout) following dose of 2.5 mg/kg po. In kind it is functional. Summed up: as §1
The subject of assay [7] is Mus musculus. The experiment in a line: Compound administered perorally was evaluated for the hypothermia (rectal temperature) in mice. It counts as functional. Summed up: (§2)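 Groups of three CFW mice (21-23 g) received oral compound in water or 0.5% carboxymethylcellulose. Rectal temperature was taken at 0.25, 2.5 and 5.0 h. Mean change from the group's initial mean was summed over the three times. Hypothermia scored if the summed reduction was >4 °C.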

In assay [8] the test system is Rattus norvegicus. Kind of assay: The compound was evaluated for the anticonflict behavior in male wistar rats as rate of responses (reward) following dose of 10 mg/kg po. It counts as functional. On the set-up: unit: responses/min. Put shortly: as §1
Assay [9] concerns Rattus norvegicus. The experiment in a line: The compound was evaluated for the anticonflict behavior in male wistar rats as rate of responses (timeout) following dose of 5.0 mg/kg po. It counts as functional. On the set-up: unit: responses/min. Summed up:
as §1

The subject of assay [10] is Rattus norvegicus. The experiment in a line: The compound was evaluated for the anticonflict behavior in male wistar rats as rate of responses (conflict) following dose of 0 mg/kg po. In kind it is functional. On the set-up: unit: responses/min. Summed up: as §1
For assay [11], the system named is Rattus norvegicus. The experiment in a line: The compound was evaluated for the anticonflict behavior in male wistar rats as rate of responses (reward) following dose of 2.5 mg/kg po. It counts as functional. Put shortly: as §1
Assay [12] has as its system Mus musculus. Kind of assay: Dose below which no catalepsy was observed at any time period (following p.o. dosing). It counts as functional. Put shortly:
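CFW mice (21-23 g), three per group, dosed orally in water or 0.5% carboxymethylcellulose. Checked at 0.25, 2.5 and 5.0 h for holding one hind limb on a 2-cm rubber bung and staying on a vertical grid, judged against a control by a trained observer.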

Assay [13] deals with Rattus norvegicus. Kind of assay: The compound was evaluated for the anticonflict behavior in male wistar rats as rate of responses (conflict) following dose of 10 mg/kg po. It counts as functional. On the set-up: unit: responses/min. Summed up:
as §1

For assay [14], the system named is Rattus norvegicus. The experiment in a line: The compound was evaluated for the anticonflict behavior in male wistar rats as rate of responses (reward) following dose of 20 mg/kg po. In kind it is functional. On the set-up: unit: responses/min. Summed up: as §1
The subject of assay [15] is Rattus norvegicus. The experiment in a line: The compound was evaluated for the anticonflict behavior in male wistar rats as rate of responses (conflict) following dose of 2.5 mg/kg po. It counts as functional. Put shortly: as §1
Assay [16] concerns Rattus norvegicus. Kind of assay: Rotarod response in rat to assess muscular incoordination (following p.o. dosing). It counts as functional. Summed up: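 Male Olac-Wistar rats (140-150 g), five per group, fed ad libitum, dosed orally. Tested 1 and 2 h later on a horizontal rod (2 rpm, 32 mm diameter), maximum 30 s. Mean time compared with vehicle controls by Mann-Whitney U test, significant at p < 0.05.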
On the technique in general: The rotarod test checks motor coordination on a turning rod.

For assay [17], the system named is Rattus norvegicus. Kind of assay: The compound was evaluated for the anticonflict behavior in male wistar rats as rate of responses (timeout) following dose of 10 mg/kg po. It counts as functional. On the set-up: unit: responses/min. Summed up:
as §1

Assay [18] deals with Rattus norvegicus. The experiment in a line: The compound was evaluated for the anticonflict behavior in male wistar rats as rate of responses (timeout) following dose of 20 mg/kg po. In kind it is functional. Set-up: unit: responses/min. Summed up:
as §1

Assay [19] has as its system Rattus norvegicus. Kind of assay: The compound was evaluated for the anticonflict behavior in male wistar rats as rate of responses (reward) following dose of 0 mg/kg po. It counts as functional. Set-up: unit: responses/min. Put shortly: as §1
In assay [20] the test system is Rattus norvegicus. The experiment in a line: The compound was evaluated for the anticonflict behavior in male wistar rats as rate of responses (timeout) following dose of 0 mg/kg po. It counts as functional. Put shortly:
as §1

Assay [21] relates to Rattus norvegicus. The experiment in a line: Compound administered perorally was evaluated for the conditioned avoidance response in rats. In kind it is functional. Summed up:
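Olac-Wistar rats (120-130 g) trained to cross a shuttle box on a 5-s buzzer, with mild shock if no response within 1 s after it ends. Only high-responders used. Groups of five were dosed orally in water or 0.5% carboxymethylcellulose 1 h 50 min before testing. After 10-min habituation they were tested 20 min. Blockade = shocks as % of stimuli presented.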

Assay [22] has as its target D(2) dopamine receptor (Bos taurus) (UniProt P20288). Kind of assay: Inhibition of [3H]spiperone binding to dopamine receptor D2 from calf caudate.
Assay [23] has as its target Muscarinic acetylcholine receptor. The experiment in a line: Inhibition of [3H]QNB binding to muscarinic cholinergic receptor from male Olac rat brain.
For assay [24], the species on record is Rattus norvegicus. The experiment in a line: compound behavior in rat. It counts as functional. Set-up: unit not given here. Put shortly: (§3)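 Olac-Wistar rats (180-190 g), eight per group, dosed orally, front paws placed on a 1.5-cm rod 7 cm above the table. Tested at 0.5, 1, 1.5, 2, 3, 4 and 5 h, up to 20 min hold. Each animal's maximum score (0-5 by time held) was summed, giving a group maximum of 40.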

The species named for assay [25] is Rattus norvegicus. The experiment in a line: Compound behavior in rat. It counts as functional. Set-up: unit not given here. Put shortly:
as §3

The subject of assay [26] is Mus musculus. Kind of assay: Compound administered perorally was evaluated for the hypothermia (rectal temperature ) in mice. It counts as functional. Summed up:
as §2

The results in this text go back to ChEMBL document CHEMBL1124378, “Synthesis and pharmacological evaluation of a series of 4-piperazinylpyrazolo[3,4-b]- and -[4,3-b][1,5]benzodiazepines as potential anxiolytics” (J Med Chem, 1989).

The structures appear in SMILES notation.

For orientation: IC50 means the concentration that gives 50% inhibition.

With `CN1CCN(C2=Nc3cc(Br)ccc3Nc3nn(C)cc32)CC1`, the 50% inhibitory concentration (IC50) is greater than 10 µM in [1] and 0.68 µM in assay [5]. In addition, the Activity with Rattus norvegicus [2] stood at 22.1; in the assay with Rattus norvegicus [3] it was 2.6; in the assay with Rattus norvegicus [4], 4.1; in the assay with Rattus norvegicus [6], 2.1; with Rattus norvegicus [8], 23; in the assay on Rattus norvegicus [9], 6. Besides, the Activity with Rattus norvegicus [10] came to 0.5; in the assay on Rattus norvegicus [11] it was 21.9; with Rattus norvegicus [13], 5; with Rattus norvegicus [14], 14.1; with Rattus norvegicus [15], 2.2; in the assay with Rattus norvegicus [17] it was 8. For the same compound, the Activity was determined as 4.4 with Rattus norvegicus [18], 18.7 in the assay on Rattus norvegicus [19] and 2 with Rattus norvegicus [20]. For the same compound, the EDmin turned out to be 12.5 mg/kg with Mus musculus [7] and 25 mg/kg in the assay on Mus musculus [12]. The ED was greater than 10 mg/kg with Rattus norvegicus [16] and greater than 5 mg/kg in the assay with Rattus norvegicus [21].
On to `CCn1cc2c(n1)Nc1ccc(F)cc1N=C2N1CCN(C)CC1`, for which the half-maximal inhibitory concentration (IC50) in [22] amounted to 3.3 µM; in [23], 14 µM. Further, the EDmin with Mus musculus [7] is 6 mg/kg; with Mus musculus [12], greater than 400 mg/kg. In addition, the ED in the assay on Rattus norvegicus [16] is greater than 40 mg/kg; with Rattus norvegicus [21], 50 mg/kg. This compound also yielded an Activity in the assay listed under Rattus norvegicus [24] of 50.
Consider `Cc1c2c(nn1C)Nc1ccc(F)cc1N=C2N1CCN(C)CC1`, for which the half-maximal inhibitory concentration (IC50) in assay [22] was 97 µM; in assay [23], 3.2 µM. Moreover, the EDmin was determined as 25 mg/kg with Mus musculus [7] and 200 mg/kg in the assay with Mus musculus [12]. In addition, the ED with Rattus norvegicus [16] and in the assay on Rattus norvegicus [21] was greater than 50 mg/kg each time. This compound had an Activity in the assay filed under Rattus norvegicus [24] of 50.
Regarding `CN1CCN(C2=Nc3ccc(F)cc3Nc3nn(C)cc32)CC1`, the half-inhibitory concentration (IC50) in [22] came out at 2.6 µM; in assay [23], 43 µM. Also, the EDmin was found to be 1.6 mg/kg with Mus musculus [7] and 100 mg/kg in the assay with Mus musculus [12]. The ED in the assay on Rattus norvegicus [16] is greater than 40 mg/kg; in the assay on Rattus norvegicus [21], greater than 20 mg/kg. Also, in the assay filed under Rattus norvegicus [24], the Activity is on record as greater than 50.
`Cc1ccc2c(c1)Nc1nn(C)cc1C(N1CCN(C)CC1)=N2`: the values for the IC50 in [1] and in assay [5] were greater than 100 µM and 5.6 µM, respectively. The EDmin with Mus musculus [7] was 200 mg/kg; in the assay on Mus musculus [12] it was greater than 400 mg/kg. For the same compound, the Activity in the assay filed under Rattus norvegicus [25] is recorded as greater than 50. Moreover, the ED in the assay with Rattus norvegicus [16] and in the assay on Rattus norvegicus [21] was greater than 50 mg/kg each time.
Turning to `CNC1=Nc2ccc(Cl)cc2C(c2ccccc2)=[N+]([O-])C1` [CHLORDIAZEPOXIDE], the Activity with Rattus norvegicus [2] is reported as 70.8; in the assay on Rattus norvegicus [3] it was 1.9; in the assay with Rattus norvegicus [4], 3.3; in the assay on Rattus norvegicus [8] it was 68.8; in the assay on Rattus norvegicus [9], 2.2; in the assay on Rattus norvegicus [10], 0.6. Besides, the Activity was found to be 4.2 with Rattus norvegicus [13]; 54.3 with Rattus norvegicus [14]; 3.4 in the assay on Rattus norvegicus [17]; 3.7 with Rattus norvegicus [18]; 70.2 in the assay on Rattus norvegicus [19]; 1.4 with Rattus norvegicus [20].
For `CN1CCN(C2=Nc3cc(Cl)ccc3Nc3ccccc32)CC1` [CLOZAPINE], the EDmin was 100 mg/kg in the assay with Mus musculus [12] and 50 mg/kg in the assay with Mus musculus [26]. For the same compound, the Activity in the assay filed under Rattus norvegicus [25] is recorded as 80. The ED in the assay with Rattus norvegicus [16] is 40 mg/kg; with Rattus norvegicus [21] it was 30 mg/kg.
As for `Cc1cc2c(s1)Nc1ccc(F)cc1N=C2N1CCN(C)CC1` [FLUMEZAPINE], the EDmin in the assay on Mus musculus [7] was 1.6 mg/kg; in the assay on Mus musculus [12], 6.25 mg/kg. Besides, the ED in the assay with Rattus norvegicus [16] worked out at 10 mg/kg; with Rattus norvegicus [21] it was 5 mg/kg. Also, the Activity in the assay filed under Rattus norvegicus [24] is reported as 20.
